Assay results: ChEMBL document CHEMBL2380254, “Optimization of tocotrienols as antiproliferative and antimigratory leads” (Eur J Med Chem, 2013)

What was measured:
[1] = system: UO-31; assay: Growth inhibition of human UO31 cells assessed as cell growth at 10 uM after 48 hrs by sulforhodamine B assay; format: functional; settings: UO-31, 48 h, read-out: Activity
Method in brief: (§1)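 Single-dose NCI-60 test at 10 µM. Cells were grown in RPMI 1640 with 5% FBS and 2 mM L-glutamine, preincubated 24 h, with T0 plates TCA-fixed. Exposure was 48 h at 37 °C, 5% CO2. Cells were fixed with cold TCA (final 10%, 4 °C, 60 min), stained with SRB and read at 515 nm. Percent growth was taken relative to T0 and untreated control; negative values denote cell kill.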

[2] = system: SNB-19; assay: Growth inhibition of human SNB19 cells after 48 hrs by sulforhodamine B assay; format: functional; settings: SNB-19, 48 h
Method in brief: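 NCI-60 five-dose screen. Cells were grown in RPMI 1640 with 5% FBS and 2 mM L-glutamine, plated at 5000–40,000 cells/well and incubated 24 h before dosing, with T0 plates TCA-fixed. DMSO stocks were diluted to doses of […] and exposed 48 h at 37 °C, 5% CO2. Cells were fixed with cold TCA (final 10%, 60 min, 4 °C), stained with 0.4% SRB in 1% acetic acid for 10 min, solubilized in 10 mM trizma base and read at 515 nm. GI50 is where 100×(T−T0)/(C−T0)=50.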

[3] = system: MCF7; assay: Antiproliferative activity against human MCF7 cells by MTT assay; format: functional, cell-based
Method in brief: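 Cells plated at 8 × 10^3/well (MDA-MB-231) or 10^4/well (MCF7) in 96-well plates. Compounds fed in media with 5% FBS (MDA-MB-231) or 1% FBS (MCF7). MTT read-out of viable cells.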

[4] = system: NCI-H23; assay: Growth inhibition of human NCI-H23 cells after 48 hrs by sulforhodamine B assay; format: functional; settings: NCI-H23, 48 h
Method in brief: (§2)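 NCI-60 panel cells grown in RPMI 1640 with 5% FBS and 2 mM L-glutamine, seeded at 5000–40,000 cells/well and preincubated 24 h. Five 10-fold dilutions (0.001–100 µM) from DMSO stocks were added for 48 h at 37 °C. Adherent cells were fixed with cold TCA (10% final) for 60 min at 4 °C, stained with 0.4% SRB, and read at 515 nm. GI50 was set where 100×(T−T0)/(C−T0)=50.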

[5] = system: MDA-MB-468; assay: Growth inhibition of human MDA-MB-468 cells after 48 hrs by sulforhodamine B assay; format: functional; settings: MDA-MB-468, 48 h; method in brief: as §2
[6] = system: HCT-116; assay: Growth inhibition of human HCT116 cells assessed as cell growth at 10 uM after 48 hrs by sulforhodamine B assay; format: functional; settings: HCT-116, 48 h, read-out: Activity
Method in brief: (§3)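 NCI-60 single-dose screen at 10 µM: cells in RPMI 1640 with 5% FBS, preincubated 24 h, then exposed 48 h at 37 °C. TCA fixation (16% final for suspension cells), SRB staining, absorbance 515 nm. Percent growth relative to time-zero and untreated control plates; negative values indicate cell kill.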

[7] = system: MDA-MB-468; assay: Growth inhibition of human MDA-MB-468 cells assessed as cell growth at 10 uM after 48 hrs by sulforhodamine B assay; format: functional; settings: MDA-MB-468, 48 h, read-out: Activity
Method in brief: (§4)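 Single-dose NCI-60 screen: adherent cells in RPMI 1640 with 5% FBS were exposed to 10 µM for 48 h at 37 °C after a 24 h preincubation. They were fixed in situ with cold TCA (10% final), stained with 0.4% SRB in 1% acetic acid, solubilized in 10 mM Tris base, and read at 515 nm. Percent growth was taken relative to time-zero and control plates.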

[8] = system: NCI-H522; assay: Growth inhibition of human NCI-H522 cells assessed as cell growth at 10 uM after 48 hrs by sulforhodamine B assay; format: functional; settings: NCI-H522, 48 h, read-out: Activity; method in brief: as §4
[9] = system: SK-OV-3; assay: Growth inhibition of human SKOV3 cells assessed as cell growth at 10 uM after 48 hrs by sulforhodamine B assay; format: functional; settings: SK-OV-3, 48 h, read-out: Activity; method in brief: as §1
[10] = system: A549; assay: Growth inhibition of human A549/ATCC cells assessed as cell growth at 10 uM after 48 hrs by sulforhodamine B assay; format: functional; settings: A549, 48 h, read-out: Activity; method in brief: as §3
[11] = system: UACC-62; assay: Growth inhibition of human UACC62 cells assessed as cell growth at 10 uM after 48 hrs by sulforhodamine B assay; format: functional; settings: UACC-62, 48 h, read-out: Activity; method in brief: as §1
[12] = system: HL-60(TB); assay: Growth inhibition of human HL-60(TB) cells assessed as cell growth at 10 uM after 48 hrs by sulforhodamine B assay; format: functional; settings: HL-60, 48 h, read-out: Activity
Method in brief: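 NCI-60 single-dose screen run at 10 µM on HL-60(TB) suspension cells in RPMI 1640 with 5% FBS and 2 mM L-glutamine. Cells were preincubated for 24 h, with a time-zero plate fixed then. Exposure lasted 48 h at 37 °C. Settled cells were fixed with TCA (16% final), stained with SRB and read at 515 nm. Percent growth is relative to control and T0.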

[13] = system: TK-10; assay: Growth inhibition of human TK10 cells assessed as cell growth at 10 uM after 48 hrs by sulforhodamine B assay; format: functional; settings: TK-10, 48 h, read-out: Activity; method in brief: as §1
[14] = system: RPMI-8226; assay: Growth inhibition of human RPMI8226 cells assessed as cell growth at 10 uM after 48 hrs by sulforhodamine B assay; format: functional; settings: RPMI-8226, 48 h, read-out: Activity
Method in brief: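 Single 10 µM dose applied to suspension cells in RPMI 1640 with 5% FBS and 2 mM L-glutamine for 48 h at 37 °C. Settled cells were fixed with 80% TCA (16% final), stained with SRB, and read at 515 nm. Percent growth was calculated against time-zero and untreated control optical densities.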

[15] = system: 786-0; assay: Growth inhibition of human 786-0 cells after 48 hrs by sulforhodamine B assay; format: functional; settings: 786-0, 48 h
Method in brief: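 NCI-60 screen: cells in RPMI 1640 with 5% FBS and 2 mM glutamine, 5000–40,000 cells/well, preincubated 24 h. Five concentrations (10-fold dilutions; 100 to 0.001 µM) applied for 48 h at 37 °C. TCA fixation, SRB stain, absorbance at 515 nm. Time-zero plates included; GI50 where 100×(T−T0)/(C−T0)=50.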

[16] = system: SK-MEL-2; assay: Growth inhibition of human SK-MEL-2 cells after 48 hrs by sulforhodamine B assay; format: functional; settings: SK-MEL-2, 48 h; method in brief: as §2
[17] = system: SN12C; assay: Growth inhibition of human SN12C cells assessed as cell growth at 10 uM after 48 hrs by sulforhodamine B assay; format: functional; settings: read-out: Activity; method in brief: as §1
[18] = system: HT-29; assay: Growth inhibition of human HT-29 cells assessed as cell growth at 10 uM after 48 hrs by sulforhodamine B assay; format: functional; settings: HT-29, 48 h, read-out: Activity; method in brief: as §3
[19] = system: COLO 205; assay: Growth inhibition of human COLO205 cells assessed as cell growth at 10 uM after 48 hrs by sulforhodamine B assay; format: functional; settings: COLO 205, 48 h, read-out: Activity; method in brief: as §3
[20] = system: SNB-19; assay: Growth inhibition of human SNB19 cells assessed as cell growth at 10 uM after 48 hrs by sulforhodamine B assay; format: functional; settings: SNB-19, 48 h, read-out: Activity; method in brief: as §1

Structure (SMILES)	growth at 10 µM [1]	GI50 [2]	IC50 [3]	GI50 [4]	GI50 [5]	growth at 10 µM [6]	growth at 10 µM [7]	growth at 10 µM [8]	growth at 10 µM [9]	growth at 10 µM [10]	growth at 10 µM [11]	growth at 10 µM [12]	growth at 10 µM [13]	growth at 10 µM [14]	GI50 [15]	GI50 [16]	growth at 10 µM [17]	growth at 10 µM [18]	growth at 10 µM [19]	growth at 10 µM [20]
CC(C)=CCC/C(C)=C/CC/C(C)=C/CC[C@]1(C)CCc2c3c(cc(C)c2O1)OCN(CCCO)C3	59.4%	1640 nM	> 20000 nM	1880 nM	1560 nM	-85.4%	-29%	-72.9%	88.3%	-35.9%	93%	15.3%	75.9%	2.29%	1860 nM	2270 nM	11.7%	-76.7%	-92.5%	4.52%
CC(C)=CCC/C(C)=C/CC/C(C)=C/CC[C@]1(C)CCc2c3c(c(C)c(C)c2O1)OCN(CCCCCCCCO)C3	27.9%	2470 nM	> 20000 nM	3160 nM	2570 nM	-92.9%	-12.6%	30.9%	52.9%	20.2%	93.1%	31%	93.5%	71.2%	2720 nM	3010 nM	65.8%	31.1%	14.9%	73.6%
CC(C)=CCC/C(C)=C/CC/C(C)=C/CC[C@]1(C)CCc2c3c(cc(C)c2O1)OCN(C1CCN(Cc2ccccc2)CC1)C3	57.8%	1610 nM	–	1510 nM	1410 nM	-81.9%	0.33%	-24.9%	109%	49.6%	93.6%	-18.9%	82.5%	14.6%	1520 nM	2300 nM	1.77%	22.7%	-36.5%	68.2%
CC(C)=CCC/C(C)=C/CC/C(C)=C/CC[C@]1(C)CCc2c3c(cc(C)c2O1)OCN(CCCCCCCCO)C3	-91.5%	1360 nM	> 20000 nM	4400 nM	591 nM	-100%	-90.7%	-81.6%	-56.9%	-85.3%	-15.3%	-57.3%	51.2%	-23.2%	2710 nM	5590 nM	-70.7%	-77.2%	-94.5%	-74.6%
CC(C)=CCC/C(C)=C/CC/C(C)=C/CC[C@]1(C)CCc2c3c(c(C)c(C)c2O1)OCN(CCCCCO)C3	64.6%	5990 nM	> 20000 nM	6670 nM	4140 nM	36.1%	87.4%	84.8%	101%	80.3%	99.2%	37.2%	97.5%	1.02%	6470 nM	7470 nM	78.5%	55.1%	68.7%	86.5%
CC(C)=CCC/C(C)=C/CC/C(C)=C/CC[C@]1(C)CCc2c3c(c(C)c(C)c2O1)OCN(CCCCO)C3	50.7%	3030 nM	> 20000 nM	> 10000 nM	2530 nM	-72.3%	57%	86.7%	76.9%	70%	96.6%	72.2%	101%	91.9%	> 10000 nM	> 10000 nM	76.8%	54.4%	-16%	71.3%
CC(C)=CCC/C(C)=C/CC/C(C)=C/CC[C@]1(C)CCc2c3c(cc(C)c2O1)OCN(CCCCO)C3	54.9%	16000 nM	16300 nM	17500 nM	15100 nM	-96.7%	-63.2%	48.5%	26.4%	-37.7%	68.5%	-2.37%	88.4%	79.2%	15500 nM	18900 nM	19.3%	2.06%	-76.8%	-28.3%
COc1ccc(CCN2COc3cc(C)c4c(c3C2)CC[C@@](C)(CC/C=C(\C)CC/C=C(\C)CCC=C(C)C)O4)cc1OC	51.2%	1660 nM	–	1850 nM	1460 nM	-84%	-25.4%	-45.8%	92.8%	58.4%	91.7%	15.4%	97.7%	-32.6%	1780 nM	2630 nM	37%	0.54%	-72.5%	80.5%
